Tests used:
[1] = target: T1, zebrafish 12-LOX (zf12-LOX, Alox12) (Danio rerio, UniProt A0ACM8Q0F4); assay: UV-Vis lipoxygenase rate assay; format: biochemical
T1 sequence (A0ACM8Q0F4 1-670): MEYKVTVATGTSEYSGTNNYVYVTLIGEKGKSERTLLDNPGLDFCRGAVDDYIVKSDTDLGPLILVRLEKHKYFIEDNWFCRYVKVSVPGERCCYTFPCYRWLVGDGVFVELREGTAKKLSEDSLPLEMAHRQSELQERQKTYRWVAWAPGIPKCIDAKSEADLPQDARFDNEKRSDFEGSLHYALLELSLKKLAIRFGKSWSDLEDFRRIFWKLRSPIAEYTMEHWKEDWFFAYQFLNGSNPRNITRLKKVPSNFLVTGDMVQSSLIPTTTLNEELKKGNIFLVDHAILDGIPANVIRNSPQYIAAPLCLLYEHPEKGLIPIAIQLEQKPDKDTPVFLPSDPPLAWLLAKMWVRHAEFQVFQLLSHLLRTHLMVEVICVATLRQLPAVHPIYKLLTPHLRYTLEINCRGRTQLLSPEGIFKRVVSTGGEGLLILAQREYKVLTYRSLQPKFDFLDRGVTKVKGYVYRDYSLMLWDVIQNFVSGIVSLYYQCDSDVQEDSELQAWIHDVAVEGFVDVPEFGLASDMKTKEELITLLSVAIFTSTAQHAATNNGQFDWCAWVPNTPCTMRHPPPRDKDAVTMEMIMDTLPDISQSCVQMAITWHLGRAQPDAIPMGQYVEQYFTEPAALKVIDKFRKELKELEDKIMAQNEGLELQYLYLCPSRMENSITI
Outline: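 N-terminal 6xHis-tagged zf12-LOX, expressed from a pFastBac construct, purified on nickel-iminodiacetic acid agarose (>90% pure by SDS-PAGE). Reaction in 25 mM HEPES (pH 8.00), 0.01% Triton X-100, 10 μM arachidonic acid, run as a steady-state kinetic UV-Vis assay. Enzymatic rate measured at six inhibitor concentrations in triplicate; IC50 from a hyperbolic saturation curve fit of rate versus concentration.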

[2] = target: T2, human 12-LOX (Human ALOX12) (Homo sapiens, UniProt P18054); assay: biochemical
T2 sequence (P18054 1-663): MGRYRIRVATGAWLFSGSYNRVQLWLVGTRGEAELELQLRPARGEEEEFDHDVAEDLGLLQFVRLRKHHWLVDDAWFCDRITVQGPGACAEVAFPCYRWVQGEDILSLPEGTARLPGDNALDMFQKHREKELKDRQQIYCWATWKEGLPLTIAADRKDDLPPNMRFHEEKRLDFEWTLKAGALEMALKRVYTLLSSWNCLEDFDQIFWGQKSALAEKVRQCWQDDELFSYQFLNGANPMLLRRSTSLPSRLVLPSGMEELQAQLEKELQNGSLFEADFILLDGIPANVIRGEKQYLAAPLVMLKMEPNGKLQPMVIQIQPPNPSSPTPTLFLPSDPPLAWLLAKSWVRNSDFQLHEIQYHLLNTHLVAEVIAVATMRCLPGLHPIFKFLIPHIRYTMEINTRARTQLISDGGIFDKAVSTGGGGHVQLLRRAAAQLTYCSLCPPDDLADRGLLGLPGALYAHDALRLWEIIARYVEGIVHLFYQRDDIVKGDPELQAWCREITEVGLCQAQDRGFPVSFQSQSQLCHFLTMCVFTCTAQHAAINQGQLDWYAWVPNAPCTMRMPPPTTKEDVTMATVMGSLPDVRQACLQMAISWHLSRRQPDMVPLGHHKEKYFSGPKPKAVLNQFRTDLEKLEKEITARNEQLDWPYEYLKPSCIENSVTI

IC50 [1]: > 100 µM
IC50 [2]: > 50 µM
Compound: CNc1oc(-c2cccc3ccccc23)nc1C#N [ML351]
